Screening data deposited in PubChem BioAssay by The Scripps Research Institute Molecular Screening Center.
ARFGAP1 inhibitor: inhibitors of rat ARFGAP1 GAP activity, primary screen, biochemical, fluorescence polarization, GDP tracer; Arfgap1-stimulated ARF1 GTP hydrolysis, GDP FP detection; inhibition, % at 16.5 µM; hit rate 0.26% among 360,000; AID 651572, 2012;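 active means inhibition above a per-plate limit, mean inhibition of low control wells plus 3 SD, cut at about 25% in these data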
Target sequence (Q62848 1-136 limits assumed): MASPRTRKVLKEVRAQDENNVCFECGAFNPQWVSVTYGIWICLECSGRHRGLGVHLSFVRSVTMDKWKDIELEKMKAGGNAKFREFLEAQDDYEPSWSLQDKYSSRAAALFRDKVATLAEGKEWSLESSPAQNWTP
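Material: rat Arfgap1 catalytic domain, aa 1-136; also added: human ARF1(Δ1-17)-GTP substrate; compound dosing: one concentration, 16.5 µM, DMSO 1.26%; incubation: GTP hydrolysis reaction 2 h at 25 °C; measured by: Tracer-displacement fluorescence polarization with EDTA stop, 620/688 nm; evaluation: % inhibition from polarization; repeats: one replicate per compound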
EBNA-1 inh: EBNA-1 DNA-binding inhibitors, primary screen, biochemical, fluorescence polarization; inhibition, % at 14.8 µM; hit rate 0.34% among 300,000; AID 1950, 2009; in the data active means inhibition above about 28%
ZTA counter: counter-screen for EBNA-1 inhibitors: inhibitors of Epstein-Barr virus ZTA; P03206; ZTA-DNA binding, fluorescence polarization; AID 2234; hit rate 0.15% among 320,000; inhibition, % at 11 µM; in the data active means inhibition above about 33%
ASAP1 GAP inh: inhibitors of human ASAP1 ArfGAP activity, primary screen, biochemical, fluorescence polarization | ASAP1-stimulated ARF1 GTP hydrolysis, GDP FP detection | inhibition, % at 16.5 µM | Arf-GAP with SH3 domain, ANK repeat and PH domain-containing protein 1 (Homo sapiens), … | AID 624377, 2012 | hit rate 0.19% among 360,000; in the data active means inhibition above about 25%
Target sequence (Q9ULH1 325-724 limits assumed): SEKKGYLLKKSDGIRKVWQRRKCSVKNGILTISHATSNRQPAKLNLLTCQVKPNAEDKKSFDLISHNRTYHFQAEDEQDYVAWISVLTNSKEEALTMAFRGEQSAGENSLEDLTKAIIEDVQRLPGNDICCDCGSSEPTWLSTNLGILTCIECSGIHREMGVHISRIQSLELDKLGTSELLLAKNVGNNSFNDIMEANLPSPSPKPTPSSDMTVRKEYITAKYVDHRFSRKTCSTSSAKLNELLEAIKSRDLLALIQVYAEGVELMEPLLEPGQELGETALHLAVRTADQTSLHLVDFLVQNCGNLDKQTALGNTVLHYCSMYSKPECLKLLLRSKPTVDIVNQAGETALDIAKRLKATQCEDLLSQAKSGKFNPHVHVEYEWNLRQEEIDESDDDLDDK
EBNA-1 inh conf: EBNA-1 DNA-binding inhibitors, retest, confirmation, biochemical, fluorescence polarization, triplicate; hit rate 35% among 830; shares compounds with EBNA-1 inh; Recombinant EBNA-1 DBD, Cy5-DNA fluorescence polarization; inhibition, % at 14.8 µM;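 active means mean inhibition across replicates above a set limit taken from the earlier primary screen, cut at about 28% in these data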
ZTA counter trip: EBV Zta DNA binding inhibitors, counter-screen for EBNA-1 inhibitor project, biochemical, fluorescence polarization, triplicate; inhibition, % at 11.1 µM; shares compounds with EBNA-1 inh; Zta-ZRE DNA binding, Cy5 fluorescence polarization; 830 tested, under 10 active;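 active means mean inhibition over triplicates above a set limit taken from the primary EBNA-1 screen, cut at about 37% in these data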;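 further: purified full length Zta protein with Cy5 labeled ZRE DNA probe; inhibitors lower polarization by freeing the labeled DNA probe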
A number is an active result. Shown are actives, neighbours in structure and some others; about 0.75% of the full set was active somewhere.

How did COc1ccc(C2O[C@@H](C)[C@@H]3C(=O)N4CCc5c([nH]c6ccccc56)[C@@H]4C[C@@H]3N2C)cc1 (some centres not stated) do in these assays?
ARFGAP1 inhibitor: inactive; ASAP1 GAP inh: inactive

What do the screens show for `O=C1/C(=C/c2cccnc2)CC/C1=C\c1cccnc1`?
ARFGAP1 inhibitor: inactive; EBNA-1 inh: inactive; ZTA counter: inactive; ASAP1 GAP inh: inactive

How did COc1cccc(NC(=O)Nc2nnc(Cc3ccc(OC)c(OC)c3)s2)c1 do in these assays?
ARFGAP1 inhibitor: inactive; EBNA-1 inh: inactive; ZTA counter: inactive; ASAP1 GAP inh: inactive

What do the screens show for `C[C@@H]1CN([C@@H](C)CO)C(=O)CCCn2cc(nn2)CO[C@H]1CN(C)C(=O)Nc1ccc2c(c1)OCCO2`?
ARFGAP1 inhibitor: inactive; ASAP1 GAP inh: inactive

What do the screens show for `CS(=O)(=O)c1ccc(Cl)c(NC(=O)Cc2ccccc2F)c1`?
ARFGAP1 inhibitor: inactive; EBNA-1 inh: inactive; ZTA counter: inactive; ASAP1 GAP inh: inactive

What do the screens show for `COc1ccc(NC(=O)Cn2c(=O)oc3ccccc32)cc1`?
ARFGAP1 inhibitor: inactive; EBNA-1 inh: inactive; ZTA counter: inactive; ASAP1 GAP inh: inactive

Results for O=S(=O)(NCCOc1ccccc1)c1ccc2ccccc2c1 ?
ARFGAP1 inhibitor: inactive; EBNA-1 inh: 31; ZTA counter: inactive; ASAP1 GAP inh: inactive; EBNA-1 inh conf: inactive; ZTA counter trip: inactive

How did COc1ccc2nc3sc(C(=O)NCc4cccs4)c(N)c3cc2c1 do in these assays?
ARFGAP1 inhibitor: inactive; EBNA-1 inh: 31; ZTA counter: inactive; ASAP1 GAP inh: inactive; EBNA-1 inh conf: inactive; ZTA counter trip: inactive

How did C[C@@H]1CN(c2ccc(N3CCNC[C@@H]3C)cc2C#N)C[C@H](C)O1 do in these assays?
ARFGAP1 inhibitor: inactive; ASAP1 GAP inh: inactive

What do the screens show for `Cc1cc2c(nc1C)CCCN2S(=O)(=O)c1cccs1`?
ARFGAP1 inhibitor: inactive; ASAP1 GAP inh: inactive

How did N#CCC1(O)C(=O)Nc2ccccc21 (configuration not stated) do in these assays?
ARFGAP1 inhibitor: inactive; ASAP1 GAP inh: inactive

How did Cc1ccc(S(=O)(=O)N2CCCc3nc(-c4ccc(F)cc4)ccc32)cc1 do in these assays?
ARFGAP1 inhibitor: inactive; ASAP1 GAP inh: inactive

Results for Cc1ccc(-c2nc3ccccc3o2)cc1NC(=S)NC(=O)c1cccs1 ?
ARFGAP1 inhibitor: inactive; EBNA-1 inh: 36; ZTA counter: inactive; ASAP1 GAP inh: inactive; EBNA-1 inh conf: inactive; ZTA counter trip: inactive

What do the screens show for `CCOC(=O)C1CCN(Cc2ccc(Cl)c(Cl)c2)CC1`?
ARFGAP1 inhibitor: inactive; EBNA-1 inh: 46; ZTA counter: inactive; ASAP1 GAP inh: inactive; EBNA-1 inh conf: inactive; ZTA counter trip: inactive

What do the screens show for `O=C(C1CCC(Cn2c(=S)[nH]c3ccccc3c2=O)CC1)N1CCOCC1` (configuration not stated)?
ARFGAP1 inhibitor: inactive; EBNA-1 inh: inactive; ZTA counter: inactive; ASAP1 GAP inh: inactive

Results for Cc1ccccc1OCc1nc(-c2ccc(NC(=O)c3ccc4c(c3)OCO4)cc2)no1 ?
ARFGAP1 inhibitor: inactive; EBNA-1 inh: 28.8; ZTA counter: inactive; ASAP1 GAP inh: inactive; EBNA-1 inh conf: 39.0; ZTA counter trip: inactive

What do the screens show for `O=S1(=O)CCSC[C@@H](CN2CCCC2)N1`?
ARFGAP1 inhibitor: inactive; ASAP1 GAP inh: inactive

Results for COC(=O)c1cc(NC(=O)C2CCCN(S(=O)(=O)c3c(C)n[nH]c3C)C2)cc(C(=O)OC)c1 (configuration not stated) ?
ARFGAP1 inhibitor: inactive; EBNA-1 inh: 27.6; ZTA counter: inactive; ASAP1 GAP inh: inactive; EBNA-1 inh conf: inactive; ZTA counter trip: inactive

What do the screens show for `Nc1c(C(=O)NC2CC2)sc2nc3c(c(-c4ccco4)c12)CC/C3=C/c1ccco1`?
EBNA-1 inh: 45.9; ZTA counter: inactive; EBNA-1 inh conf: inactive; ZTA counter trip: inactive

Results for CC(NC(=O)c1cc(-c2ccncc2)nc2ccc(Cl)cc12)C1CCCO1 (configuration not stated) ?
ARFGAP1 inhibitor: inactive; EBNA-1 inh: inactive; ZTA counter: inactive; ASAP1 GAP inh: inactive

How did C=CCN=C1NC(c2ccc(Cl)cc2)C(C(=O)OC)=C(C)N1C (configuration not stated) do in these assays?
ARFGAP1 inhibitor: inactive; ASAP1 GAP inh: inactive

How did C=CCn1c(SCC(=O)NCCO)nc2sc(C)c(C)c2c1=O do in these assays?
ARFGAP1 inhibitor: inactive; EBNA-1 inh: inactive; ZTA counter: inactive; ASAP1 GAP inh: inactive

Results for CCOC(=O)c1cnc(SCc2nc(N)nc(Nc3ccc(F)cc3)n2)nc1N ?
ARFGAP1 inhibitor: inactive; EBNA-1 inh: 49; ZTA counter: inactive; ASAP1 GAP inh: inactive; EBNA-1 inh conf: inactive; ZTA counter trip: inactive

Results for COC(=O)c1c(-c2ccc(OC)cc2)c2c(c3c4cc(OC)ccc4n(C(=O)c4ccccc4)c13)C(=O)N(C)C2 ?
ARFGAP1 inhibitor: inactive; ASAP1 GAP inh: inactive

How did O=C(/C=C/c1cn(-c2ccccc2)nc1-c1ccccc1)Nc1ccc(C(=O)O)cc1 do in these assays?
ARFGAP1 inhibitor: inactive; EBNA-1 inh: inactive; ZTA counter: inactive; ASAP1 GAP inh: inactive

What do the screens show for `CCOc1cc(NS(=O)(=O)c2ccc(NC(C)=O)cc2)c(OCC)cc1NC(=O)c1cccs1`?
ARFGAP1 inhibitor: inactive; EBNA-1 inh: 41.1; ZTA counter: inactive; ASAP1 GAP inh: inactive; EBNA-1 inh conf: 27.8; ZTA counter trip: inactive

What do the screens show for `Cc1ccccc1Nc1cc2ccccc2c(=O)[nH]1`?
EBNA-1 inh: inactive; ZTA counter: inactive

How did CCOC(=O)c1oc2ccccc2c1NC(=O)c1ccc(S(=O)(=O)N2CCCC2)cc1 do in these assays?
ARFGAP1 inhibitor: inactive; EBNA-1 inh: 37; ZTA counter: inactive; ASAP1 GAP inh: inactive; EBNA-1 inh conf: 47; ZTA counter trip: inactive

How did COc1ccc(Nc2nc(Cl)nc(NCc3ccco3)n2)c(OC)c1 do in these assays?
ARFGAP1 inhibitor: inactive; EBNA-1 inh: 29; ZTA counter: inactive; ASAP1 GAP inh: inactive; EBNA-1 inh conf: inactive; ZTA counter trip: inactive

How did Cc1ccc(CNC(=O)[C@@H](Cc2ccccc2)NC(=O)[C@H]2O[C@@H](n3ccc(N)nc3=O)[C@H](O)[C@@H]2O)o1 do in these assays?
ARFGAP1 inhibitor: inactive; ASAP1 GAP inh: inactive

What do the screens show for `COc1ccccc1/C=C1\SC(=S)N(NS(=O)(=O)c2ccc(C)cc2)C1=O`?
ARFGAP1 inhibitor: inactive; EBNA-1 inh: 30.7; ZTA counter: inactive; ASAP1 GAP inh: inactive; EBNA-1 inh conf: inactive; ZTA counter trip: inactive
